Active and inactive are the calls of the source. No cut-off for these calls is given here.
Assays:
[1] = Antiphotoaging activity in HDF assessed as protection against 6 J/cm'2 UVA-induced reduction of cell survival at 5 uM treated 4 hrs before UVA irradiation measured after 24 hrs by MTT assay relative to control; format: functional; conditions: Homo sapiens, light or radiation study, read-out: Survival
How it was run: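 Normal human dermal fibroblasts (passages 5–10) seeded at 10 000 cells/well, grown overnight, exposed to compound at 5 μM for 4 h, then rinsed and irradiated in PBS with 6 J/cm2 UVA (365 nm lamp, 4.762 mW/cm2), after which medium was restored. After 24 h, MTT added for 2 h at 37 °C; formazan dissolved in DMSO, OD 540 nm. Reported as mean ± SD; three independent experiments, triplicate.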

[2] = organism: Mus musculus; experiment: Antiphotoaging activity in ICR mouse assessed as reduction of 3 J/cm'2 UVA-induced epidermal hypertrophy at 0.5 gram per square in dorsal skin immediately after UVA irradiation 3 times a week for up to 12 weeks; format: functional, organism-based
How it was run: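 Female ICR mice, six weeks old, n = 4 per group, dorsal skin shaved. Given 3 J/cm2 UVA (4.762 mW/cm2), then 0.1% emulsion (Tefose 63 base) applied topically at 0.5 g per square right after irradiation. Done three times weekly for up to 12 weeks (total 108 J/cm2). Skin taken after final irradiation for histology.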

[3] = test system: HDF; experiment: Antiphotoaging activity in HDF assessed as reduction of 6 J/cm'2 UVA-induced senescence-associated-beta-gal positive cells treated 4 hrs before UVA irradiation using 5-bromo-4-chloro-3-indoyl-beta-galactoside staining by microscopic analysis; format: functional; conditions: Homo sapiens
[4] = test system: HDF; experiment: Effect on senescence-associated-beta-gal expression in HDF using 5-bromo-4-chloro-3-indoyl-beta-galactoside staining by microscopic analysis; format: functional; conditions: Homo sapiens
[5] = test system: HDF; experiment: Antiphotoaging activity in HDF assessed as protection against 6 J/cm'2 UVA-induced increase of MMP-1 protein expression treated 4 hrs before UVA irradiation by Western blot analysis; format: functional; conditions: Homo sapiens
How it was run: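 Fibroblasts pretreated with 5 μM, then given 6 J/cm2 UVA. Lysed in ice-cold RIPA with protease and phosphatase inhibitors; protein measured by Bradford. Immunoblot with rabbit monoclonal anti-MMP-1, actin as loading control. HRP secondary, chemiluminescence detection, densitometry. Three independent experiments.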

[6] = test system: HDF; experiment: Antiphotoaging activity in HDF assessed as protection against 6 J/cm'2 UVA-induced increase of MMP-1 mRNA expression treated 4 hrs before UVA irradiation by quantitative RT-PCR analysis; format: functional; conditions: Homo sapiens
How it was run: (§1)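 Fibroblasts treated with compound alone, UVA alone, or both. Total RNA extracted with Trizol; 2 μg reverse-transcribed. SYBR Green real-time qPCR with 0.3 μM each primer and 100 ng cDNA. GAPDH listed among the amplified genes.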

[7] = test system: HDF; experiment: Antiphotoaging activity in HDF assessed as protection against 6 J/cm'2 UVA-induced reduction of TIMP-1 mRNA expression treated 4 hrs before UVA irradiation by quantitative RT-PCR analysis; format: functional; conditions: Homo sapiens; how it was run: as §1
[8] = test system: HDF; experiment: Antiphotoaging activity in HDF assessed as protection against 6 J/cm'2 UVA-induced reduction of COL1alpha1 mRNA expression treated 4 hrs before UVA irradiation by quantitative RT-PCR analysis; format: functional; conditions: Homo sapiens; how it was run: as §1
[9] = test system: HDF; experiment: Antiphotoaging activity in HDF assessed as protection against 6 J/cm'2 UVA-induced reduction of fibronectin mRNA expression treated 4 hrs before UVA irradiation by quantitative RT-PCR analysis; format: functional; conditions: Homo sapiens; how it was run: as §1
[10] = test system: HDF; experiment: Antiphotoaging activity in HDF assessed as protection against 6 J/cm'2 UVA-induced reduction of procollagen 1 type 1 mRNA expression treated 4 hrs before UVA irradiation by quantitative RT-PCR analysis; format: functional; conditions: Homo sapiens; how it was run: as §1
[11] = test system: HDF; experiment: Antiphotoaging activity in HDF assessed as protection against 6 J/cm'2 UVA-induced reduction of elastin mRNA expression treated 4 hrs before UVA irradiation by quantitative RT-PCR analysis; format: functional; conditions: Homo sapiens; how it was run: as §1
[12] = test system: HDF; experiment: Effect on MMP-1 mRNA expression in HDF by quantitative RT-PCR analysis; format: functional; conditions: Homo sapiens; how it was run: as §1
[13] = test system: HDF; experiment: Effect on TIMP-1 mRNA expression in HDF by quantitative RT-PCR analysis; format: functional; conditions: Homo sapiens; how it was run: as §1
[14] = test system: HDF; experiment: Effect on COL1alpha1 mRNA expression in HDF by quantitative RT-PCR analysis; format: functional; conditions: Homo sapiens; how it was run: as §1
[15] = test system: HDF; experiment: Effect on fibronectin mRNA expression in HDF by quantitative RT-PCR analysis; format: functional; conditions: Homo sapiens; how it was run: as §1
[16] = test system: HDF; experiment: Effect on procollagen 1 type 1 mRNA expression in HDF by quantitative RT-PCR analysis; format: functional; conditions: Homo sapiens; how it was run: as §1
[17] = test system: HDF; experiment: Effect on elastin mRNA expression in HDF by quantitative RT-PCR analysis; format: functional; conditions: Homo sapiens; how it was run: as §1
[18] = test system: HDF; experiment: Antiphotoaging activity in HDF assessed as increase of 6 J/cm'2 UVA-induced mitochondrial membrane potential treated 4 hrs before UVA irradiation using DiOC6 staining by flow cytometry; format: functional; conditions: Homo sapiens
How it was run: (§2)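 Normal fibroblasts (passages 5–10) pretreated 4 h at 5 μM or at various concentrations, then 6 J/cm2 UVA given in PBS (365 nm lamp, 4.762 mW/cm2) or sham-irradiated. Cells trypsinized, pelleted, stained with DiOC6 30 min at room temperature, washed, resuspended in PBS. Read at once by flow cytometry, FL-1 530/30 nm. Three independent experiments.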

[19] = test system: HDF; experiment: Antiphotoaging activity in HDF assessed as reduction of 6 J/cm'2 UVA-induced ROS production treated 4 hrs before UVA irradiation using DCFH-DA staining by flow cytometry; format: functional; conditions: Homo sapiens
How it was run: (§3)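 Fibroblasts treated 4 h at 5 μM or at various concentrations, then exposed to 6 J/cm2 UVA in PBS (365 nm peak) or sham-irradiated. Loaded with DCFH-DA 10 μM for 30 min at 37 °C. DCF fluorescence read by flow cytometry on FL-1. Three independent experiments.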

[20] = test system: HDF; experiment: Effect on mitochondrial membrane potential in HDF at 5 uM after 4 hrs using DiOC6 staining by flow cytometry; format: functional; conditions: Homo sapiens; how it was run: as §2
[21] = test system: HDF; experiment: Effect on ROS production in HDF at 5 uM after 4 hrs using DCFH-DA staining by flow cytometry; format: functional; conditions: Homo sapiens; how it was run: as §3
[22] = test system: HDF; experiment: Antiphotoaging activity in HDF assessed as protection against 6 J/cm'2 UVA-induced reduction of ATP level at 5 uM treated 4 hrs before UVA irradiation by bioluminescent assay; format: functional; conditions: Homo sapiens
How it was run: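 Fibroblasts exposed 4 h to compound at 5 μM, then irradiated with 6 J/cm2 UVA in PBS. Cells lysed at once and debris spun off. Supernatant ATP measured by luciferin–luciferase bioluminescence. Expressed as percent of unirradiated, untreated control. Three independent experiments.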

[23] = test system: HDF; experiment: Antiphotoaging activity in HDF assessed as protection against 6 J/cm'2 UVA-induced reduction of cell proliferation at 1 to 5 uM measured after 24 hrs by irradiation by MTT assay; format: functional; conditions: Homo sapiens, TDE = time-dependent effect
How it was run: (§4)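 Fibroblasts seeded at 10 000 cells/well and left overnight. Pretreated with 0, 1, 2.5 or 5 μM for 2 or 4 h, then given 6 J/cm2 UVA in PBS; medium added back. After 24 h, MTT 2 h at 37 °C, formazan dissolved in DMSO, OD read at 540 nm. Three independent experiments.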

[24] = test system: HDF; experiment: Antiphotoaging activity in HDF assessed as protection against 6 J/cm'2 UVA-induced reduction of cell proliferation treated 2 to 4 hrs before UVA irradiation measured after 24 hrs by MTT assay; format: functional; conditions: Homo sapiens; how it was run: as §4

## c1ccc(-c2nnn3c2CCC3)cc1
[1]
  viability at 5 µM: 61.1%

## COc1cccc(-c2nnn3c2CCC3)c1
[1]
  viability at 5 µM: 58%

## C(#Cc1nnn2c1CCCC2)c1ccccc1
[1]
  viability at 5 µM: 68.7%

## Nc1ccccc1-c1nnn2c1CCCC2
[1]
  viability at 5 µM: 61%

## CCc1ccc(C#Cc2nnn3c2CCCC3)cc1
[1]
  viability at 5 µM: 55.7%

## COc1ccc(C#Cc2nnn3c2CCCC3)cc1
[1]
  viability at 5 µM: 73%

## O=[N+]([O-])c1cccc(C#Cc2nnn3c2CCCC3)c1
[1]
  viability at 5 µM: 71.3%

## O=[N+]([O-])c1ccc(-c2nnn3c2CCCC3)cc1
[1]
  viability at 5 µM: 52%

## c1ccc(-c2nnn3c2CCCC3)cc1
[1]
  viability at 5 µM: 57%

## COc1cccc(-c2nnn3c2CCCC3)c1
[1]
  viability at 5 µM: 63.7%

## O=[N+]([O-])c1ccc(-c2nnn3c2CCC3)cc1
[1]
  viability at 5 µM: 70%

## Fc1ccccc1C#Cc1nnn2c1CCC2
[1]
  viability at 5 µM: 75.2%

## O=[N+]([O-])c1ccc(C#Cc2nnn3c2CCC3)cc1
[1]
  viability at 5 µM: 84.1%

## COc1ccc(C#Cc2nnn3c2CCC3)cc1
[1]
  viability at 5 µM: 73.2%

## COc1ccc(-c2nnn3c2CCCC3)cc1
[1]
  viability at 5 µM: 54%

## O=[N+]([O-])c1cccc(C#Cc2nnn3c2CCC3)c1
[1]
  viability at 5 µM: 88.2%

## COc1cccc(C#Cc2nnn3c2CCC3)c1
[2]
  Activity: Active
[3]
  Activity: Active
[4]
  Activity: inactive
[5]
  Activity: Active
[6]
  Activity: Active
[7]
  Activity: Active
[8]
  Activity: Active
[9]
  Activity: Active
[10]
  Activity: Active
[11]
  Activity: Active
[12]
  Activity: inactive
[13]
  Activity: inactive
[14]
  Activity: inactive
[15]
  Activity: inactive
[16]
  Activity: inactive
[17]
  Activity: inactive
[18]
  Activity: Dose-dependent effect
[19]
  Activity: Dose-dependent effect
[20]
  Activity: inactive
[21]
  Activity: inactive
[22]
  Activity: Active
[1]
  viability at 5 µM: 95.3%
[23]
  Activity: tde
[24]
  Activity: Dose-dependent effect

## O=[N+]([O-])c1cccc(-c2nnn3c2CCCC3)c1
[1]
  viability at 5 µM: 62%

## O=[N+]([O-])c1cccc(-c2nnn3c2CCC3)c1
[1]
  viability at 5 µM: 52.8%

## COc1ccc(-c2nnn3c2CCC3)cc1
[1]
  viability at 5 µM: 70.3%

## Fc1ccccc1C#Cc1nnn2c1CCCC2
[1]
  viability at 5 µM: 78.9%

## CCc1ccc(C#Cc2nnn3c2CCC3)cc1
[1]
  viability at 5 µM: 80.7%

## C(#Cc1nnn2c1CCC2)c1ccccc1
[1]
  viability at 5 µM: 62.7%

## Nc1ccccc1C#Cc1nnn2c1CCC2
[1]
  viability at 5 µM: 71.2%

## COc1cccc(C#Cc2nnn3c2CCCC3)c1
[1]
  viability at 5 µM: 61.9%
